# According to ChEMBL document CHEMBL4425125, “Development of a Dual-Acting Antibacterial Agent (TNP-2092) for the Treatment of Persistent Bacterial Infections” (J Med Chem, 2016):
# What was measured:
# [1] = tested on: Staphylococcus aureus; assay: Antimicrobial activity against methicillin-resistant Staphylococcus aureus 67-0; type: functional
# [2] = tested on: Staphylococcus aureus; assay: Bactericidal activity against methicillin-resistant Staphylococcus aureus 67-0; type: functional
# [3] = Inhibition of wild type Staphylococcus aureus RNA polymerase assessed as reduction in RNA product formation
# [4] = Inhibition of RIF-resistant Staphylococcus aureus RNA polymerase RpoB H481Y mutant assessed as reduction in RNA product formation
# [5] = tested on: Staphylococcus aureus; assay: Antimicrobial activity against Staphylococcus aureus isogenic forms expressing gyrA S84L mutant; type: functional
# [6] = tested on: Staphylococcus aureus; assay: Antimicrobial activity against wild type Staphylococcus aureus; type: functional
# [7] = tested on: Staphylococcus aureus; assay: Antimicrobial activity against Staphylococcus aureus isogenic forms expressing parC S80F mutant; type: functional
# Summary of the method: (§1)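 MIC (μg/mL) on otherwise isogenic derivatives of S. aureus ATCC 29213 that carry the rifamycin-resistance allele rpoB H481Y and/or the quinolone-resistance alleles parC S80F and gyrA S84L. The wild-type parent is the reference strain. MICs were determined both by agar dilution and by broth dilution, tested side by side on the same panel.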
# [8] = tested on: Staphylococcus aureus; assay: Antimicrobial activity against Staphylococcus aureus isogenic forms expressing gyrA S84L and parC S80F mutant; type: functional; summary of the method: as §1
# [9] = tested on: Staphylococcus aureus; assay: Antimicrobial activity against Staphylococcus aureus isogenic forms expressing rpoB H481Y mutant; type: functional
# [10] = tested on: Staphylococcus aureus; assay: Antimicrobial activity against Staphylococcus aureus isogenic forms expressing rpoB H481Y and gyrA S84L mutant; type: functional
# [11] = tested on: Staphylococcus aureus; assay: Antimicrobial activity against Staphylococcus aureus isogenic forms expressing rpoB H481Y and parC S80F mutant; type: functional; summary of the method: as §1
# [12] = tested on: Staphylococcus aureus; assay: Antimicrobial activity against Staphylococcus aureus isogenic forms expressing rpoB H481Y/gyrA S84L/parC S80F mutant; type: functional; summary of the method: as §1
# [13] = tested on: Staphylococcus aureus; assay: Antimicrobial activity against methicillin-sensitive Staphylococcus aureus clinical isolates by broth dilution method; type: functional
# [14] = tested on: Staphylococcus aureus; assay: Antimicrobial activity against methicillin-resistant Staphylococcus aureus clinical isolates by broth dilution method; type: functional
# [15] = tested on: Staphylococcus epidermidis; assay: Antimicrobial activity against methicillin-sensitive Staphylococcus epidermidis clinical isolates by broth dilution method; type: functional
# [16] = tested on: Staphylococcus epidermidis; assay: Antimicrobial activity against methicillin-resistant Staphylococcus epidermidis clinical isolates by broth dilution method; type: functional
# [17] = tested on: Streptococcus pyogenes; assay: Antimicrobial activity against Streptococcus pyogenes clinical isolates by broth dilution method; type: functional
# [18] = tested on: Streptococcus agalactiae; assay: Antimicrobial activity against Streptococcus agalactiae clinical isolates by broth dilution method; type: functional
# [19] = tested on: Streptococcus pneumoniae; assay: Antimicrobial activity against Streptococcus pneumoniae clinical isolates by broth dilution method; type: functional
smiles,measurement,setting,value
CN[C@H](CC(C)C)C(=O)N[C@H]1C(=O)N[C@@H](CC(N)=O)C(=O)N[C@H]2C(=O)N[C@H]3C(=O)N[C@H](C(=O)N[C@H](C(=O)O)c4cc(O)cc(O)c4-c4cc3ccc4O)[C@H](O)c3ccc(c(Cl)c3)Oc3cc2cc(c3O[C@@H]2O[C@H](CO)[C@@H](O)[C@H](O)[C@H]2O[C@H]2C[C@](C)(N)[C@H](O)[C@H](C)O2)Oc2ccc(cc2Cl)[C@H]1O [VANCOMYCIN],MIC,[1],1 µg/mL
same,MBC,[2],1 µg/mL
CO[C@H]1/C=C/O[C@@]2(C)Oc3c(C)c(O)c4c(O)c(c(/C=N/N5CCN(C)CC5)c(O)c4c3C2=O)NC(=O)/C(C)=C\C=C\[C@H](C)[C@H](O)[C@@H](C)[C@@H](O)[C@@H](C)[C@H](OC(C)=O)[C@@H]1C [RIFAMPIN],IC50,[3],15 nM
same,IC50,[4],> 25000 nM
same,MIC,[5],0.008 µg/mL
same,MIC,[6],0.008 µg/mL
same,MIC,[7],0.008 µg/mL
same,MIC,[8],0.008 µg/mL
same,MIC,[9],> 250 µg/mL
same,MIC,[10],> 250 µg/mL
same,MIC,[11],> 250 µg/mL
same,MIC,[12],> 250 µg/mL
same,MIC50,[13],0.015 µg/mL
same,MIC90,[13],0.015 µg/mL
same,MIC,[14],0.008 to 4 µg/mL
same,MIC50,[14],0.015 µg/mL
same,MIC90,[14],0.015 µg/mL
same,MIC50,[15],0.015 µg/mL
same,MIC90,[15],0.015 µg/mL
same,MIC,[16],>=0.004 - 4 ug ml-1
same,MIC50,[16]; Staphylococcus epidermidis,0.015 µg/mL
same,MIC90,[16]; Staphylococcus epidermidis,> 4 µg/mL
same,MIC50,[17],0.06 µg/mL
same,MIC90,[17],0.12 µg/mL
same,MIC,[18],0.03 to 2 µg/mL
same,MIC50,[18],0.12 µg/mL
same,MIC90,[18],0.12 µg/mL
same,MIC,[19],0.12 to 1 µg/mL
same,MIC50,[19],0.25 µg/mL
same,MIC90,[19],0.25 µg/mL
same,MIC,[1],0.008 µg/mL
same,MBC,[2],2 µg/mL
